Measurements from ChEMBL document CHEMBL4265992, “Noncovalent Inhibitors of Mosquito Acetylcholinesterase 1 with Resistance-Breaking Potency” (J Med Chem, 2018).
pIC50: −log10 of the molar value. Calls of active or inactive are those of the source. The calls are words filed in the database; no cut-off is given here.

How the values were obtained:
[1] = Selectivity ratio of IC50 for recombinant human AChE to IC50 for recombinant Aedes aegypti AChE1
How it was run: (§1)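 Ratio = IC50 for hAChE divided by the higher of the IC50 values for AaAChE1 and AgAChE1. All IC50 values came from the Ellman assay with secreted recombinant enzymes.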

Acetylcholinesterase [2] = biological target: T1, Acetylcholinesterase (Homo sapiens, UniProt P22303); test: Inhibition of recombinant human AChE using acetylthiocholine iodide as substrate measured over 60 secs by Ellman assay
How it was run: (§2)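 Enzyme source: secreted, non-purified recombinant protein in growth medium. Ellman assay at 30 °C in 0.1 M phosphate buffer pH 7.4 containing 0.2 mM DTNB and 1 mM acetylthiocholine iodide. Absorbance at 412 nm was followed over 60 s after substrate addition, immediately after inhibitor. Activity was expressed relative to the mean slope of eight uninhibited controls per plate.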

Acetylcholinesterase [3] = biological target: Acetylcholinesterase (Anopheles gambiae, UniProt Q869C3); test: Inhibition of recombinant Anopheles gambiae AChE1 expressed in sf9 insect cells using acetylthiocholine iodide as substrate measured over 60 secs by Ellman assay; how it was run: as §2
[4] = Selectivity ratio of IC50 for recombinant human AChE to IC50 for recombinant Anopheles gambiae AChE1; how it was run: as §1
Acetylcholinesterase [5] = biological target: Acetylcholinesterase (Aedes aegypti, UniProt Q6A2E2); test: Inhibition of recombinant Aedes aegypti AChE1 expressed in sf9 insect cells using acetylthiocholine iodide as substrate measured over 60 secs by Ellman assay; how it was run: as §2
Acetylcholinesterase [6] = biological target: Acetylcholinesterase (Anopheles gambiae, UniProt Q869C3, G122S); test: Inhibition of recombinant Anopheles gambiae AChE1 G122S mutant expressed in sf9 insect cells using acetylthiocholine iodide as substrate measured over 60 secs by Ellman assay; how it was run: as §2
Aedes aegypti [7] = test: Insecticidal activity against five day old female adult Aedes aegypti Mombasa assessed as mortality rate at 52.7 ng administered via micro-injection measured after 24 hrs relative to control; type: functional
How it was run: (§3)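 Test compounds were made up at 100 mM in acetone, then diluted in mosquito saline (5% acetone final; 4.3% for propoxur). 23 nl was injected into the thoracic cavity of anesthetized females. Negative control was saline with matching acetone. Mosquitoes were then given glucose. Mortality was read at 24 and 48 h, Abbott-corrected when control mortality exceeded 5%. Runs with control mortality ≥20% were discarded.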

Aedes aegypti [8] = test: Insecticidal activity against five day old female adult Aedes aegypti Mombasa assessed as mortality rate at 52.7 ng administered via micro-injection measured after 48 hrs relative to control; type: functional; how it was run: as §3
Aedes aegypti [9] = test: Insecticidal activity against five day old female adult Aedes aegypti Mombasa assessed as mortality at 4.26 ug administered topically measured after 24 hrs relative to control; type: functional
How it was run: (§4)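 Mosquitoes were reared at 27–28 °C, ~80% humidity, on a 12/12 h light cycle. Insects were chilled on a −20 °C plate. 0.1 µl of compound in acetone was applied to the upper pronotum. Negative control was acetone alone. Afterwards mosquitoes were given glucose and kept in the insectary. Mortality was scored at 24 h, Abbott-corrected when control mortality exceeded 5%. Runs with control mortality ≥20% were discarded.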

Aedes aegypti [10] = test: Insecticidal activity against five day old female adult Aedes aegypti Mombasa assessed as mortality rate at 60.4 ng administered via micro-injection measured after 24 hrs relative to control; type: functional; how it was run: as §3
Aedes aegypti [11] = test: Insecticidal activity against five day old female adult Aedes aegypti Mombasa assessed as mortality rate at 60.4 ng administered via micro-injection measured after 48 hrs relative to control; type: functional; how it was run: as §3
Acetylcholinesterase [12] = biological target: T1, Acetylcholinesterase; test: Inhibition of recombinant human AChE at 1 mM using acetylthiocholine iodide as substrate measured over 60 secs by Ellman assay; settings: 1 min, 1000 µM
[13] = system: Acetylcholinesterase (Anopheles gambiae), Q869C3 [G122S]; test: Inhibition of recombinant Anopheles gambiae AChE1 G122S mutant expressed in sf9 insect cells at 1 mM using acetylthiocholine iodide as substrate measured over 60 secs by Ellman assay
[14] = biological target: Acetylcholinesterase (Aedes aegypti) (UniProt Q6A2E2); test: Inhibition of recombinant Aedes aegypti AChE1 expressed in sf9 insect cells at 1 mM using acetylthiocholine iodide as substrate measured over 60 secs by Ellman assay
[15] = biological target: Acetylcholinesterase (Anopheles gambiae) (UniProt Q869C3); test: Inhibition of recombinant Anopheles gambiae AChE1 expressed in sf9 insect cells at 1 mM using acetylthiocholine iodide as substrate measured over 60 secs by Ellman assay
Aedes aegypti [16] = test: Insecticidal activity against topically dosed female adult Aedes aegypti assessed as mortality measured after 24 hrs; type: functional; how it was run: as §4
Anopheles gambiae = test: Insecticidal activity against five day old female adult Anopheles gambiae Kisumu assessed as mortality at 4.26 ug administered topically measured after 24 hrs relative to control; type: functional; how it was run: as §4
Aedes aegypti [17] = test: Insecticidal activity against five day old female adult Aedes aegypti Mombasa assessed as mortality rate at 57.3 ng administered via micro-injection measured after 48 hrs relative to control; type: functional; how it was run: as §3
Aedes aegypti [18] = test: Insecticidal activity against topically dosed five day old female adult Aedes aegypti Mombasa assessed as mortality measured after 24 hrs; type: functional; how it was run: as §4
Aedes aegypti [19] = test: Insecticidal activity against five day old female adult Aedes aegypti Mombasa assessed as mortality rate at 57.3 ng administered via micro-injection measured after 24 hrs relative to control; type: functional; how it was run: as §3
Aedes aegypti [20] = test: Insecticidal activity against five day old female adult Aedes aegypti Mombasa assessed as mortality rate at 53.6 ng administered via micro-injection measured after 48 hrs relative to control; type: functional; how it was run: as §3
Aedes aegypti [21] = test: Insecticidal activity against five day old female adult Aedes aegypti Mombasa assessed as mortality rate at 53.6 ng administered via micro-injection measured after 24 hrs relative to control; type: functional; how it was run: as §3
Aedes aegypti [22] = test: Insecticidal activity against five day old female adult Aedes aegypti Mombasa assessed as mortality rate at 21 ng administered via micro-injection measured after 24 hrs relative to control; type: functional; how it was run: as §3

Row | SMILES | Ratio IC50 [1] | pIC50 (Acetylcholinesterase [2]) | pIC50 (Acetylcholinesterase [3]) | Ratio IC50 [4] | pIC50 (Acetylcholinesterase [5]) | pIC50 (Acetylcholinesterase [6]) | other results
1 | O=C(COc1ccc(-c2ccccc2)cc1)N1CCC(N2CCCCC2)CC1 | 1.2 | 5.34 | 5.42 | 1.2 | 5.40 | 5.38 | 
2 | CCN1CCN(C2CCN(C(=O)COc3ccc(-c4ccccc4)cc3)CC2)CC1 |  |  |  |  | 6.66 |  | 
3 | CCN1CCN(C2CCN(C(=O)COc3ccc4c(c3)CCC4=O)CC2)CC1 | 16 | 5.31 | 6.54 | 16 | 6.70 | 6.42 | mortality (Aedes aegypti [7]): 58%; mortality (Aedes aegypti [8]): 64%; mortality (Aedes aegypti [9]): 50%
4 | COc1ccc(-c2ccc(OCC(=O)NCCCN3CCCCC3)cc2)cc1 | 3.1 | 4.85 | 5.35 | 3.1 | 5.41 | 5.28 | 
5 | CCN1CCN(CCCNC(=O)COc2ccc(I)cc2)CC1 | 1.2 | 4.06 | 4.37 | 1.2 | 4.14 | 4.02 | 
6 | CN1CCN(CCCNC(=O)COc2ccc(-c3ccccc3)cc2)CC1 | 8.8 | 3.94 | 4.89 | 8.8 | 4.92 | 4.41 | 
7 | CCN1CCN(C2CCN(C(=O)COc3ccc(-c4ccc([N+](=O)[O-])cc4)cc3)CC2)CC1 | 19 | 5.68 | 7.10 | 19 | 6.96 | 6.89 | mortality (Aedes aegypti [10]): 64%; mortality (Aedes aegypti [11]): 69%; mortality (Aedes aegypti [9]): 31%
8 | O=C(COc1ccc(-c2ccccc2)cc1)N1CCCCC1 |  |  |  |  |  |  | inhibition (INH) (Acetylcholinesterase [12]): Not Active; inhibition [13]: inactive; inhibition [14]: inactive; inhibition [15]: inactive
9 | CN1CCN(CCCNC(=O)COc2ccc(I)cc2)CC1 | 1.2 | 3.86 | 3.94 | 1.2 | 3.95 | 3.89 | 
10 | O=C(COc1ccc(-c2ccccc2)cc1)N1CCOCC1 |  |  |  |  |  |  | inhibition (INH) (Acetylcholinesterase [12]): Not Active; inhibition [13]: inactive; inhibition [14]: inactive; inhibition [15]: inactive
11 | CCN1CCN(C2CCN(C(=O)COc3ccc(I)cc3)CC2)CC1 | 5.6 | 4.70 | 5.44 | 5.6 | 5.82 | 5.21 | 
12 | CNC(=O)Oc1cccc2c1OC(C)(C)O2 [BENDIOCARB] |  |  |  |  |  |  | LD50 (Aedes aegypti [16]): 0.0018 µg
13 | CCN1CCN(CCCNC(=O)COc2ccc(-c3ccc(OC)cc3)cc2)CC1 | 19 | 3.96 | 5.24 | 19 | 5.42 | 4.70 | 
14 | CCN1CCN(C2CCN(C(=O)COc3ccc(-c4ccccc4F)cc3)CC2)CC1 | 79 | 4.72 | 6.62 | 79 | 6.66 | 6.15 | mortality (Anopheles gambiae): 88%; mortality (Aedes aegypti [17]): 56%; LD50 (Aedes aegypti [18]): 2.13 µg; mortality (Aedes aegypti [19]): 55%; mortality (Aedes aegypti [9]): 75%
15 | O=C(COc1ccc(-c2ccccc2)cc1)NCCCN1CCCCC1 | 5.7 | 4.24 | 5.00 | 5.7 | 5.00 | 4.64 | 
16 | COc1ccc(-c2ccc(OCC(=O)NCCCN3CCN(C)CC3)cc2)cc1 | 7.6 | 3.72 | 4.60 | 7.6 | 4.80 | 4.48 | 
17 | CCN1CCN(CCCNC(=O)COc2ccc(-c3ccccc3)cc2)CC1 | 32 | 3.95 | 5.46 | 32 | 5.48 | 4.80 | 
18 | CCN1CCN(C(=O)COc2ccc(-c3ccccc3)cc2)CC1 |  | < 3.70 | < 3.70 |  | < 3.70 | < 3.70 | 
19 | CCN1CCN(C2CCN(C(=O)COc3ccc(-c4ccc(OC)cc4)cc3)CC2)CC1 | 45 | 4.74 | 6.40 | 45 | 6.64 | 6.02 | 
20 | O=C(COc1ccc(-c2ccccc2)cc1)N1CCC(N2CCOCC2)CC1 |  | 4.03 | < 3.70 |  | < 3.70 | < 3.70 | 
21 | CN1CCN(C2CCN(C(=O)COc3ccc(-c4ccccc4)cc3)CC2)CC1 | 40 | 5.00 | 6.62 | 40 | 6.60 | 6.27 | mortality (Aedes aegypti [20]): 66%; mortality (Aedes aegypti [21]): 58%
22 | CNC(=O)Oc1ccccc1OC(C)C [PROPOXUR] |  |  |  |  |  |  | LD50 (Aedes aegypti [16]): 0.0054 µg; mortality (Aedes aegypti [22]): 85%
23 | O=C(COc1ccc(I)cc1)NCCCN1CCCCC1 | 0.3 | 4.89 | 4.36 | 0.3 | 4.44 | 4.51 | 
